{"source": "ChEMBL document CHEMBL1157704", "about": "“Potent activity against K562 cells by polyamide-seco-CBI conjugates targeting histone H4 genes” (Bioorg Med Chem, 2010)", "key": {"[1]": {"system": "K562", "experiment": "Induction of apoptosis in human K562 cells assessed as viable cells at 250 nM after 48 hrs by annexin-V FITC and propidium iodide staining-based FACS analysis", "format": "functional", "conditions": "K562, 48 h, read-out: Activity", "procedure,_shortened": "(§1)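 Treated K562 cells […] stained with Annexin V-FITC/propidium iodide. Apoptosis was scored by two-dimensional flow cytometry at a core FACS facility.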"}, "[2]": {"system": "K562", "experiment": "Induction of apoptosis in human K562 cells assessed as early apoptotic cells at 250 nM after 48 hrs by annexin-V FITC and propidium iodide staining-based FACS analysis", "format": "functional", "procedure,_shortened": "as §1"}, "[3]": {"system": "K562", "experiment": "Cell cycle arrest in human K562 cells assessed as increase in accumulation at G2/M phase at 250 nM after 48 hrs propidium iodide staining-based FACS analysis", "format": "functional", "procedure,_shortened": "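K562 cells (ATCC, b3a2 Bcr-Abl) exposed to polyamide in culture medium and pelleted at 200g for 5 min. Pellets resuspended in PBS, fixed in prechilled 70% ethanol and stained with propidium iodide (50 µg/mL). DNA content read by flow cytometry as G0–G1, S and G2–M fractions; sub-2C DNA taken as fragmentation/apoptosis.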"}, "[4]": {"system": "K562", "experiment": "Induction of apoptosis in human K562 cells assessed as late apoptotic cells at 250 nM after 48 hrs by annexin-V FITC and propidium iodide staining-based FACS analysis", "format": "functional", "procedure,_shortened": "as §1"}, "[5]": {"system": "K562", "experiment": "Downregulation of histone H4E mRNA expression in human K562 cells at 250 nM after 48 hrs by real-time PCR analysis", "format": "functional, cell-based", "procedure,_shortened": "(§2)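 Treated K562 cells were assayed by one-step real-time RT-PCR. Reverse transcription ran 50 °C for 10 min, then hot-start polymerase activation at 95 °C for 15 min. Cycling was 45 cycles of 95 °C 15 s, 55 °C 30 s and 72 °C 30 s. Levels were normalized to GAPDH mRNA; error shown as standard deviation.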"}, "[6]": {"system": "K562", "experiment": "Cytotoxicity against human K562 cells by MTS assay", "format": "functional, cell-based", "procedure,_shortened": "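Proliferation of K562 cells (ATCC, standard culture) was read as mitochondrial conversion of the MTS tetrazolium to formazan, using the CellTiter 96 Aqueous One reagent. EC50 was derived from these readings.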"}, "[7]": {"system": "K562", "experiment": "Downregulation of histone H4C mRNA expression in human K562 cells at 250 nM after 48 hrs by real-time PCR analysis", "format": "functional", "procedure,_shortened": "as §2"}, "[8]": {"system": "K562", "experiment": "Induction of apoptosis in human K562 cells assessed as non-viable necrotic cells at 250 nM after 48 hrs by annexin-V FITC and propidium iodide staining-based FACS analysis", "format": "functional", "procedure,_shortened": "as §1"}, "[9]": {"system": "histone H4c gene fragment DNA (human)", "experiment": "Binding affinity to 5'-AGAAAA-3' sequence of 223 bp human histone H4c gene fragment DNA assessed as DNA alkylating activity at 50 to 100 nM after 15 hrs by PAGE"}}, "note": "Calls of active or inactive are those of the source. The rule behind the calls is not given here."}
{"smiles": "CN(C)CCCNC(=O)CCNC(=O)c1cc(NC(=O)c2cc(NC(=O)c3cc(NC(=O)c4nc(NC(=O)[C@@H](CCNC(=O)CCCc5ccc(N(CCCl)CCCl)cc5)NC(=O)c5cc(NC(=O)c6cc(NC(=O)CCNC(=O)c7nccn7C)cn6C)cn5C)cn4C)cn3C)cn2C)cn1C", "values": [{"measurement": "viability at 0.25 µM", "setting": "[1]", "result": 76.8, "unit": "%"}, {"measurement": "Activity", "setting": "[2]", "result": 10.4, "unit": "%"}, {"measurement": "Activity", "setting": "[3]", "result": "Active"}, {"measurement": "Activity", "setting": "[4]", "result": 9.12, "unit": "%"}, {"measurement": "Activity", "setting": "[5]", "result": "Active"}, {"measurement": "EC50", "setting": "[6]", "result": 81, "unit": "nM"}, {"measurement": "Activity", "setting": "[7]", "result": 81, "unit": "%"}, {"measurement": "Activity", "setting": "[8]", "result": 3.69, "unit": "%"}]}
{"smiles": "CC(=O)Nc1cn(C)c(C(=O)Nc2cc(C(=O)Nc3cn(C)c(C(=O)Nc4cc(C(=O)NCCCC(=O)Nc5cn(C)c(C(=O)Nc6cc(C(=O)Nc7ccc8[nH]c(C(=O)N9CC(CCl)c%10c9cc(O)c9ccccc%109)cc8c7)n(C)c6)n5)n(C)c4)n3)n(C)c2)n1", "note": "(centres undefined)", "values": [{"measurement": "Activity", "setting": "[9]", "result": "Active"}, {"measurement": "EC50", "setting": "[6]", "result": 33, "unit": "nM"}]}
{"smiles": "CN(C)CCCNC(=O)CCNC(=O)c1cc(NC(=O)c2cc(NC(=O)c3cc(NC(=O)c4cc(NC(=O)[C@@H](CCNC(=O)CCCc5ccc(N(CCCl)CCCl)cc5)NC(=O)c5nc(NC(=O)CCNC(=O)c6nc(NC(=O)c7nccn7C)cn6C)cn5C)cn4C)cn3C)cn2C)cn1C", "values": [{"measurement": "viability at 0.25 µM", "setting": "[1]", "result": 78.1, "unit": "%"}, {"measurement": "Activity", "setting": "[2]", "result": 10.3, "unit": "%"}, {"measurement": "Activity", "setting": "[3]", "result": "Active"}, {"measurement": "Activity", "setting": "[4]", "result": 10.6, "unit": "%"}, {"measurement": "Activity", "setting": "[5]", "result": "Active"}, {"measurement": "EC50", "setting": "[6]", "result": 300, "unit": "nM"}, {"measurement": "Activity", "setting": "[7]", "result": 52, "unit": "%"}, {"measurement": "Activity", "setting": "[8]", "result": 1.1, "unit": "%"}]}
{"smiles": "CC(=O)Nc1cc(C(=O)Nc2cc(C(=O)NCCC(=O)N[C@@H](CCNC(=O)c3cc(NC(=O)c4nc(NC(=O)c5cc(NC(=O)c6nc(NC(C)=O)cn6C)cn5C)cn4C)cn3C)C(=O)Nc3cn(C)c(C(=O)Nc4cc(C(=O)Nc5ccc6[nH]c(C(=O)N7CC(CCl)c8c7cc(O)c7ccccc87)cc6c5)n(C)c4)n3)n(C)c2)n(C)c1", "note": "(some centres undefined)", "values": [{"measurement": "Activity", "setting": "[9]", "result": "Active"}, {"measurement": "EC50", "setting": "[6]", "result": 17, "unit": "nM"}]}
{"smiles": "CC(=O)Nc1cc(C(=O)Nc2cc(C(=O)NCCC(=O)N[C@@H](CCNC(=O)c3cc(NC(=O)c4nc(NC(=O)CCNC(=O)c5nc(NC(C)=O)cn5C)cn4C)cn3C)C(=O)Nc3cn(C)c(C(=O)Nc4cc(C(=O)Nc5ccc6[nH]c(C(=O)N7CC(CCl)c8c7cc(O)c7ccccc87)cc6c5)n(C)c4)n3)n(C)c2)n(C)c1", "note": "(some centres undefined)", "values": [{"measurement": "Activity", "setting": "[9]", "result": "Active"}, {"measurement": "EC50", "setting": "[6]", "result": 38, "unit": "nM"}]}
{"smiles": "CN(C)CCCNC(=O)CCNC(=O)c1cc(NC(=O)c2cc(NC(=O)c3cc(NC(=O)c4cc(NC(=O)[C@H](CCNC(=O)CCCc5ccc(N(CCCl)CCCl)cc5)NC(=O)c5nc(NC(=O)CCNC(=O)c6nc(NC(=O)c7nccn7C)cn6C)cn5C)cn4C)cn3C)cn2C)cn1C", "values": [{"measurement": "viability at 0.25 µM", "setting": "[1]", "result": 83.4, "unit": "%"}, {"measurement": "Activity", "setting": "[2]", "result": 6.37, "unit": "%"}, {"measurement": "Activity", "setting": "[3]", "result": "Active"}, {"measurement": "Activity", "setting": "[4]", "result": 8.88, "unit": "%"}, {"measurement": "Activity", "setting": "[5]", "result": "inactive"}, {"measurement": "Activity", "setting": "[7]", "result": "inactive"}, {"measurement": "Activity", "setting": "[8]", "result": 1.39, "unit": "%"}]}
